Measurements as given in PMC10448495 (ACS Omega, 2023).

Columns and labels:
Format in all cases: in vivo
mice = experiment: Carrageenan-induced paw edema model; conditions: dose 10 mg/kg
Method in brief: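 Thirty BALB-c mice randomised into five groups of six. Paw volume by digital plethysmometer at 0, 1, 2, 3, 4 and 5 h; percent inhibition from paw-volume increase, control versus treated. ANOVA/Dunnett's.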

mice (BALB-c) [1] = experiment: Acetic acid-induced writhing assay; conditions: 10 mg/kg i.p.
Method in brief: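 BALB-c mice of either sex (18–22 g), fasted 2 h, six per group. Writhes counted starting 5 min after acid; percent analgesic effect derived. Mean ± S.E.M., ANOVA with Dunnett's test versus negative control.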

mice (BALB-c) [2] = experiment: Hot plate assay; conditions: dose 10 mg/kg

Row | Compound | paw volume (mice; 1 h) | paw volume (mice; 2 h) | paw volume (mice; 3 h) | paw volume (mice; 4 h) | paw volume (mice; 5 h) | no. of writhing (20 min) (mice (BALB-c) [1]) | latency of nociceptive response (mice (BALB-c) [2]; 0 min) [s] | latency of nociceptive response (mice (BALB-c) [2]; 30 min) [s] | latency of nociceptive response (mice (BALB-c) [2]; 60 min) [s] | latency of nociceptive response (mice (BALB-c) [2]; 90 min) [s] | latency of nociceptive response (mice (BALB-c) [2]; 120 min) [s]
1 | O=C(O)Cc1ccccc1Nc1c(Cl)cccc1Cl [diclofenac–Na, diclofenac sodium] | 2.283 ± 0.201 | 2.142 ± 0.105 | 2.004 ± 0.224 | 2.010 ± 0.185 | 2.019 ± 0.022 | – | – | – | – | – | –
2 | COc1ccc2c(c1)c(CC(=O)O)c(C)n2C(=O)c1ccc(Cl)cc1 [indomethacin] | 2.462 ± 0.032 | 2.207 ± 0.218 | 2.100 ± 0.122 | 2.128 ± 0.370 | 2.184 ± 0.632 | 17.04 ± 1.22 | – | – | – | – | –
3 | COc1cccc(C2(O)CCCCC2CN(C)C)c1 (stereo not shown) [tramal, tramadol] | – | – | – | – | – | – | 10.32 ± 0.57 | 26.22 ± 1.07 | 25.45 ± 2.52 | 20.37 ± 0.88 | 20.07 ± 1.66
